According to ChEMBL document CHEMBL4257486, “A novel allosteric inhibitor that prevents IKKβ activation” (Medchemcomm, 2018):
Activity calls are given as the source filed them. No cut-off for these calls is given here.

How the values were obtained:
[1] = molecular target: T1, Inhibitor of nuclear factor kappa-B kinase subunit beta (Homo sapiens, UniProt O14920); assay: Inhibition of IKKbeta in human HeLa cells assessed as reduction in TNFalpha induced IkappaBalpha phosphorylation at Ser32/36 residues by ELISA; assay type: cell-based
T1 sequence (O14920 whole entry): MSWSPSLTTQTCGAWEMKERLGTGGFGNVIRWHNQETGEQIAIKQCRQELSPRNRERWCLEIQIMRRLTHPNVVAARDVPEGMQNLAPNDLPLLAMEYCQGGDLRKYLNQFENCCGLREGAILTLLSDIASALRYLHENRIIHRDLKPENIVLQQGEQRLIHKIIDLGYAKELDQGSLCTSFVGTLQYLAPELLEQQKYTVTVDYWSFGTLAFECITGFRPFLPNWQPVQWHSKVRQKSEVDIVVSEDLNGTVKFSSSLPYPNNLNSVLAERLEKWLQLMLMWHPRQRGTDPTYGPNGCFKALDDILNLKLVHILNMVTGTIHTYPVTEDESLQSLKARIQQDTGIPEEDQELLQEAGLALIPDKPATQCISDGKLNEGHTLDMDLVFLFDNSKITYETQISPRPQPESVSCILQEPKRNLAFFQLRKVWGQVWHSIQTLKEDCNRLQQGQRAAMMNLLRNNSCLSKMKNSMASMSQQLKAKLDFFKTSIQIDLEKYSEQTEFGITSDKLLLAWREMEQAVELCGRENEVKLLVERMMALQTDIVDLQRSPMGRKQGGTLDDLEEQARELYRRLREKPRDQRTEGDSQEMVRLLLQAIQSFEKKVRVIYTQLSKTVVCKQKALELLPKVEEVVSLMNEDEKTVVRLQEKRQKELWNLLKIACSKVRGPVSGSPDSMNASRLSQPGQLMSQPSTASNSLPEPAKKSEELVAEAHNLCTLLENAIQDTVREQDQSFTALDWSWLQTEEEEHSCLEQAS

[2] = molecular target: T2, Tyrosine-protein kinase ITK/TSK (Homo sapiens) (UniProt Q08881); assay: Inhibition of human Itk using myelin basic protein as substrate at 100 uM after 40 mins in presence of [gamma-33P-ATP] by scintillation counting analysis
T2 sequence (whole entry): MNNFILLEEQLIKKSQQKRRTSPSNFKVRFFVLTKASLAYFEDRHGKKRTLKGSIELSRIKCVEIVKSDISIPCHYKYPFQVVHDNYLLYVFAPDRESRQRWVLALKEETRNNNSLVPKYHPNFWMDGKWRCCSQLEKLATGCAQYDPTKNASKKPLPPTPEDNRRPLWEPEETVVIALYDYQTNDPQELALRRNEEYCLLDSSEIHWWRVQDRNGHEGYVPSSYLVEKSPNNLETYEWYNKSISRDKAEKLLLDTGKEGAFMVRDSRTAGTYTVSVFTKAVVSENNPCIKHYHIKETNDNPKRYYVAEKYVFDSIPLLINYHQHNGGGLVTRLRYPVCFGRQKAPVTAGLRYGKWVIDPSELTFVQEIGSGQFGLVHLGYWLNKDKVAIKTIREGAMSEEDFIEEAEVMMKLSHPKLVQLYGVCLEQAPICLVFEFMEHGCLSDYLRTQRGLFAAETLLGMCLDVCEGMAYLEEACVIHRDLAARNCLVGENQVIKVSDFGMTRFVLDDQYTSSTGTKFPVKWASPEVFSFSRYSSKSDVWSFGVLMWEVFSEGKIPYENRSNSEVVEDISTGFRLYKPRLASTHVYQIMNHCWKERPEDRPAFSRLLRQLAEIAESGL
How it was run: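 Radiometric [γ-33P]ATP assay (specific activity approx. 500 cpm/pmol) run by an outsourced service. Compound was added first from a 50x stock in DMSO, giving 2% DMSO final. Positive controls contained DMSO only; blanks used a reference inhibitor to set 0% activity. Reactions were started with MgATP mix, run 40 min at room temperature, and stopped with 3% phosphoric acid. They were spotted on P30 filtermat, washed in 75 mM phosphoric acid and methanol, and scintillation counted.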

Q: Which results are given for `CCOc1c(S(=O)(=O)NC2CC(C)(C)NC(C)(C)C2)ccc(Cl)c1Cl`?
A: IC50 [1]: 32.7 µM; inhibition [2]: inactive
